Source: PMC10213863 (Cell Reports Medicine, 2023)

Experiments:
[1] = test system: TLR7/8; experiment: Human PBMC cytokine release, TLR7/8 agonists ssRNA or R848; assay type: cell-based; conditions: human PBMCs, IL-6 as readout
[2] = target: NOD1 (Homo sapiens, UniProt Q9Y239); experiment: Ramos Blue reporter B cell line, Tri-DAP stimulation; assay type: cell-based; conditions: Ramos cells; up to 10 μM; n = 4, data not shown
In short: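 Ramos Blue B reporter cells were pre-treated 30 min at 37°C, 5% CO2 with increasing concentrations of test compound or 0.25% v/v DMSO. They were then stimulated with the respective agonist, and reporter activity was read.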

[3] = target: T1, TLR7 (Mus musculus, UniProt P58681); experiment: Ex vivo PD marker CD69 on B cells vs MHV370 blood exposure in NZB/W F1 mice
T1 sequence (P58681 27-1050): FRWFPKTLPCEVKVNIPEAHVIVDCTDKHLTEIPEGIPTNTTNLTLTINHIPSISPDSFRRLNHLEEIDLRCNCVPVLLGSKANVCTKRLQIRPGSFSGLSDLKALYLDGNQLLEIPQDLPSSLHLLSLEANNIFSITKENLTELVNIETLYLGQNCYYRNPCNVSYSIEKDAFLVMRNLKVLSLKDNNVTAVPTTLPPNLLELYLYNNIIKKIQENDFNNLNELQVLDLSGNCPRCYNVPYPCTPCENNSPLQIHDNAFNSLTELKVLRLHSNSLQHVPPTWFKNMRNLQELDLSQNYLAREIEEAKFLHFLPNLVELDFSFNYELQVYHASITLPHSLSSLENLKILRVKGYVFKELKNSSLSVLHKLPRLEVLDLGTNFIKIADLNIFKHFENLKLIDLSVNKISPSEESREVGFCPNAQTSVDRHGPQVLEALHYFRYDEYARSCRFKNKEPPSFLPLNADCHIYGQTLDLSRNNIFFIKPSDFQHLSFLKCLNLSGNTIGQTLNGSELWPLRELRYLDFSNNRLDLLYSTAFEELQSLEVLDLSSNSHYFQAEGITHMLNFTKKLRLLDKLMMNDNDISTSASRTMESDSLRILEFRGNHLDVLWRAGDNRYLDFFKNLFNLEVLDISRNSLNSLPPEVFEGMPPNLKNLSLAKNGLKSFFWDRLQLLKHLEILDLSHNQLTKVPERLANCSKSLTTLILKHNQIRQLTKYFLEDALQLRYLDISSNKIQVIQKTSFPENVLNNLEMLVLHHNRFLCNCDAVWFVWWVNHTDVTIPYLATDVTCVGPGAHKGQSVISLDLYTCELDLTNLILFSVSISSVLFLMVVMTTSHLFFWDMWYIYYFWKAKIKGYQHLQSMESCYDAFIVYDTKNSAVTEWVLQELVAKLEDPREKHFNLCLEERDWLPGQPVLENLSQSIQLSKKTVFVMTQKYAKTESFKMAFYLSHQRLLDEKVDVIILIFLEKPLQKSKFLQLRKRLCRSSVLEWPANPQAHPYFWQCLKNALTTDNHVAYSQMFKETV
In short: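 NZB/W F1 mice were dosed with test compound in food. Anticoagulated whole blood was diluted 1:1 in RPMI1640 and stimulated with 0.07 μg/mL R848 or medium at 37°C, 5% CO2. CD69 MFI on CD19+ B cells was read by flow cytometry. Drug concentration in whole blood was measured by LC-MS/MS.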

[4] = target: TLR4 (Mus musculus, UniProt Q9QUK6); experiment: Murine whole blood assay, TLR4 activation; assay type: cell-based; conditions: up to 10 μM, data not shown, n = 4
In short: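 Fresh human blood or 129/Sv mouse blood was taken into citrate and diluted 1:1 with RPMI1640. It was pre-incubated 30 min at 37°C, 5% CO2 with increasing concentrations of test compound or 0.25% v/v DMSO (final). Blood was then stimulated with TLR agonists at doses from earlier work, or with R848 (3 μM), and cytokines were quantified. Viability was checked by ATPlite luminescence.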

[5] = target: T1, TLR7; experiment: Acute cytokine release in vivo assay, TLR7 agonist; conditions: 129/Sv mice; single p.o. dose 1.5 or 15 mg/kg
In short: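 129/Sv mice (5 per group) got test compound orally in 0.5% methylcellulose/0.5% Tween-80, or vehicle alone. At 1 h they were injected i.v. with the TLR agonist (line 1: 20 μg R0006; line 2: CpG1585), each pre-complexed with 140 μg DOTAP in HBSS. At 3 h, EDTA blood was taken. Plasma IFN-α (both lines) and TNF were measured by ELISA, single technical replicate per mouse. Serum drug levels were measured by LC-MS/MS.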

[6] = target: T2, TLR8 (Homo sapiens, UniProt Q9NR97); experiment: Human neutrophil ROS production, TL8-506 stimulation; assay type: cell-based
T2 sequence (Q9NR97 27-1041): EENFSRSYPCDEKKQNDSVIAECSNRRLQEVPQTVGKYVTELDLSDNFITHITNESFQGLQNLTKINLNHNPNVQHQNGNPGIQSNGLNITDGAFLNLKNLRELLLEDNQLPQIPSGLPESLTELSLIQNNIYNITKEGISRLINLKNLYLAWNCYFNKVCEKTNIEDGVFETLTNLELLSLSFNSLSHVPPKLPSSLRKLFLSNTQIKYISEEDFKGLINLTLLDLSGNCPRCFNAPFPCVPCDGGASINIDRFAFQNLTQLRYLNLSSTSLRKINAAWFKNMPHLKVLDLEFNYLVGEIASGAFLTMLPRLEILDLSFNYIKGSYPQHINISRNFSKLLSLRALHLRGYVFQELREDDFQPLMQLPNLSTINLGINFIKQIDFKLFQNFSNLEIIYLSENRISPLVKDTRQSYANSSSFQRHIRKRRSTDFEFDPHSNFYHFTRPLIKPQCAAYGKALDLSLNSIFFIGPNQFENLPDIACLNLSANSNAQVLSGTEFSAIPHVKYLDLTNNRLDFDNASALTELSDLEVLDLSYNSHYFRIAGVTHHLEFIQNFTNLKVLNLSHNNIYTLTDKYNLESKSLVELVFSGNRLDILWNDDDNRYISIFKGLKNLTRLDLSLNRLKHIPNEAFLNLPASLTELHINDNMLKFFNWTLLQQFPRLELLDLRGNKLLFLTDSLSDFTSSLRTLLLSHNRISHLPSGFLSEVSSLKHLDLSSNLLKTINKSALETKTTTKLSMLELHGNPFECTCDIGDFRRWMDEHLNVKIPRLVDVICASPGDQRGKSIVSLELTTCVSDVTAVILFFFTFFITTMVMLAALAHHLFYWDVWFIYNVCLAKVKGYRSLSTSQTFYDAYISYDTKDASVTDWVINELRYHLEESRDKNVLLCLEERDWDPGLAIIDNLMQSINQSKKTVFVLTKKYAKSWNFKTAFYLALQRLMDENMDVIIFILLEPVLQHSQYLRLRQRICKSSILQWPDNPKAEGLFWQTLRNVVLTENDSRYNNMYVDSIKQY
In short: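 Cells were pre-treated 30 min with increasing concentrations of test compound or 0.1% v/v DMSO. They were then stimulated 30 min at 37°C, 5% CO2 with TL8-506 or PMA (50 ng/mL). ROS was detected with 2 μM dihydrorhodamine for 15 min at 37°C and read by flow cytometry. Signals were normalized to vehicle; viability was checked by CellTiter-Glo.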

Chain of NOD1 (Q9Y239 whole entry): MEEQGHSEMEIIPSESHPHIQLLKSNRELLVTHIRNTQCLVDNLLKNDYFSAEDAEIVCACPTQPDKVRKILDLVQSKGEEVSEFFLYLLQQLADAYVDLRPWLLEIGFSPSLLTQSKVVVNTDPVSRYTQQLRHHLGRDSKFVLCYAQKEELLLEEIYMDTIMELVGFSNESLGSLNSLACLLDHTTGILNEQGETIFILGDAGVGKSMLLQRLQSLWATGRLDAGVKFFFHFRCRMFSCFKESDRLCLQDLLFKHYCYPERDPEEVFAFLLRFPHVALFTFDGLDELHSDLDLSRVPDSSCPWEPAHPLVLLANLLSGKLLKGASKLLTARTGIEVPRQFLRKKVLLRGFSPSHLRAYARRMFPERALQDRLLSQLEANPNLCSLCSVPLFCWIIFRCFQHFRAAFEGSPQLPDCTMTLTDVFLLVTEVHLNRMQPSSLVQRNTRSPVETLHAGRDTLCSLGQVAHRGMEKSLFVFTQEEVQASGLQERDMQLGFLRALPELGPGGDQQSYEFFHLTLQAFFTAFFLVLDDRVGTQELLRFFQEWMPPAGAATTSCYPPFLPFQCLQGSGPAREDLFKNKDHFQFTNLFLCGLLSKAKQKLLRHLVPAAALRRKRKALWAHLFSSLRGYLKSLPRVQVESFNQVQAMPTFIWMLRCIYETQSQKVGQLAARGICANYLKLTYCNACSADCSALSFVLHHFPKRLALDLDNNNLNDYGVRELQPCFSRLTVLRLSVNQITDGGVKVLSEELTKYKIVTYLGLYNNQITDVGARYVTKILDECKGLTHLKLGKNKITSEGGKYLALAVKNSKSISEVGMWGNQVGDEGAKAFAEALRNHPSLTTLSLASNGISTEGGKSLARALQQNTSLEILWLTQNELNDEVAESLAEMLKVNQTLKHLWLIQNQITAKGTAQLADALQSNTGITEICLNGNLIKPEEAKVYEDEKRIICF
Chain of TLR4 (Q9QUK6 26-835): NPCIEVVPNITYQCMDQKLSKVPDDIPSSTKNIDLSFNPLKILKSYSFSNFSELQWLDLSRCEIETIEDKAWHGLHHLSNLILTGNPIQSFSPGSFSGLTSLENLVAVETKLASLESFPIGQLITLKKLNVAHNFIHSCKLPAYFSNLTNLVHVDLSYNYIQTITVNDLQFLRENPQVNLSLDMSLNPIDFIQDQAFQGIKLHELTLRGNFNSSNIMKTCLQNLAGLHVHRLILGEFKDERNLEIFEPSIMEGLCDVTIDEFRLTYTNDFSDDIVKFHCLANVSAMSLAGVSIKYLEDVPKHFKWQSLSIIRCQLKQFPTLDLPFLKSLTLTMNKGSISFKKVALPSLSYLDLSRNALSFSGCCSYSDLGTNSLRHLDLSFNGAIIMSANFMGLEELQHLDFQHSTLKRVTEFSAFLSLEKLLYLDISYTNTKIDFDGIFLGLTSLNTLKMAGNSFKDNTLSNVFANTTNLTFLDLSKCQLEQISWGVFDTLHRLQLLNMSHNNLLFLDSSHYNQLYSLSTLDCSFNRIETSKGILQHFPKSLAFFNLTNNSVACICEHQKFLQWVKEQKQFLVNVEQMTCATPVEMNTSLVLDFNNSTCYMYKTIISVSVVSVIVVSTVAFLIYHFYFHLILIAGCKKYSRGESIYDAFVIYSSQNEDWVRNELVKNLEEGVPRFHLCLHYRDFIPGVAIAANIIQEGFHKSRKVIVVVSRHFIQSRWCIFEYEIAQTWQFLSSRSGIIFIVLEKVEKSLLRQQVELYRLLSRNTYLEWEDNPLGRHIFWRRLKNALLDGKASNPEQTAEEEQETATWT
Chain of TLR4 (Q9JHF9 19-160 partner): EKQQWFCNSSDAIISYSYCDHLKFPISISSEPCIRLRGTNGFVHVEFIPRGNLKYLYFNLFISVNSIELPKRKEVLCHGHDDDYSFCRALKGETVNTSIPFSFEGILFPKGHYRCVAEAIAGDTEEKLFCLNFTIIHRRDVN

With Cc1cc(N2CCc3c(c(C)nn3CC34CCC(NC(=O)[C@@H]5COCCN5)(CC3)CC4)C2)c2cnn(C)c2n1 [MHV370, (S)-N-(4-((5-(1,6-dimethyl-1H-pyrazolo[3,4-b]pyridin-4-yl)-3-methyl-4,5,6,7-tetrahydro-1H-pyrazolo[4,3-c]pyridin-1-yl)methyl)bicyclo[2.2.2]octan-1-yl)morpholine-3-carboxamide] the “mode of antagonism (Schild analysis)” value [1] was “competitive and reversible antagonist”, the “interference with NOD1-driven activity” value [2] was “did not interfere” and the IC50 [3] was 35 nM. The “functional inhibition of TLR4” value [4] was “did not show functional inhibition”, the “TLR7-dependent IFN-α and TNF production in plasma” value [5] was “efficiently inhibited” and the IC50 [6] was 5.2 ± 1.5 nM.
